# In ChEMBL document CHEMBL1127554, “Design, synthesis, and study of 9-substituted ellipticine and 2-methylellipticinium analogues as potential CNS-selective antitumor agents” (1994):
# Legend:
# Tumor Cell line [1] = assay: GI50 was measured In vitro as the ratio of the mean activity for all non-CNS tumor cell lines over the mean activity of the CNS tumor subpanel (eight cell lines); assay type: functional, Homo sapiens
# Method in brief: (§1)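 Ratio of the mean activity (μM) over all non-CNS tumour cell lines (ca. 40-50 lines) to the mean activity (μM) of the CNS subpanel (eight lines). Activity was taken from PG vs log concentration curves: GI50 at PG +50%, TGI at PG 0%.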
# Tumor Cell line [2] = assay: TGI was given In vitro as 0% percent growth (PG), measured as concentration of compound required to inhibit disease oriented human tumor cell line panels; Value ranges from 0.68->100; assay type: functional
# Method in brief: (§2)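 Human tumour cell line panel; percent growth plotted against log drug concentration to give dose-response curves. GI50 is the concentration giving PG +50%, and TGI the concentration giving PG 0%. Values are mean inhibitory concentrations over the entire panel. PG values at either limit (> or <) are included in the mean.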
# Tumor Cell line [3] = assay: LC50 was given In vitro as -50% percent growth (PG), measured as concentration of compound required to inhibit disease oriented human tumor cell line panels; Value ranges from 3.02->100; assay type: functional; details: read-out: LC50 (the source's name)
# Tumor Cell line [4] = assay: GI50 was given In vitro as +50% percent growth (PG), measured as concentration of compound required to inhibit disease oriented human tumor cell line panels; Value ranges from 0.060->100; assay type: functional
# Tumor Cell line [5] = assay: TGI was measured In vitro as the ratio of the mean activity for all non-CNS tumor cell lines over the mean activity of the CNS tumor subpanel (eight cell lines); assay type: functional, Homo sapiens; method in brief: as §1
# Tumor Cell line [6] = assay: LC50 was given In vitro as -50% percent growth (PG), measured as concentration of compound required to inhibit disease oriented human tumor cell line panels; Value ranges from 16.98->100; assay type: functional; details: read-out: LC50 (the source's name)
# Method in brief: (§3)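 Human tumor cell line panel tested in vitro. Percent growth (PG) plotted against log drug concentration to give dose-response curves. LC50 is the concentration where PG equals -50%; GI50 and TGI are taken at +50% and 0%. Values are means across the full panel, with values beyond the tested limits (> or <) included in the mean.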
# Tumor Cell line [7] = assay: GI50 was given In vitro as +50% percent growth (PG), measured as concentration of compound required to inhibit disease oriented human tumor cell line panels;Value ranges from 0.06->100; assay type: functional
# Tumor Cell line [8] = assay: LC50 was given In vitro as -50% percent growth (PG), measured as concentration of compound required to inhibit disease oriented human tumor cell line panels; Value ranges from 5.25->100; assay type: functional; details: read-out: LC50 (the source's name); method in brief: as §3
# Tumor Cell line [9] = assay: TGI was given In vitro as 0% percent growth (PG), measured as concentration of compound required to inhibit disease oriented human tumor cell line panels; Value ranges from 0.06->100; assay type: functional
# Tumor Cell line [10] = assay: TGI was given In vitro as 0% percent growth (PG), measured as concentration of compound required to inhibit disease oriented human tumor cell line panels; assay type: functional; method in brief: as §2
# Tumor Cell line [11] = assay: GI50 was given In vitro as +50% percent growth (PG), measured as concentration of compound required to inhibit disease oriented human tumor cell line panels; assay type: functional; method in brief: as §2
# Tumor Cell line [12] = assay: LC50 was given In vitro as -50% percent growth (PG), measured as concentration of compound required to inhibit disease oriented human tumor cell line panels; assay type: functional; details: read-out: LC50 (the source's name); method in brief: as §3
# [13] = TGI was measured in vitro as the ratio of the mean activity for all non-CNS tumor cell lines over the mean activity of the CNS tumor subpanel (eight cell lines); assay type: functional; method in brief: as §1
# Tumor Cell line [14] = assay: LC50 was given in vitro as -50% percent growth (PG), measured as concentration of compound required to inhibit disease oriented human tumor cell line panels; Value ranges from 5.75->100; assay type: functional; details: read-out: LC50 (the source's name); method in brief: as §3
# [15] = GI50 was measured in vitro as the ratio of the mean activity for all non-CNS tumor cell lines over the mean activity of the CNS tumor subpanel (eight cell lines); assay type: functional; method in brief: as §1
# [16] = LC50 was measured in vitro as the ratio of the mean activity for all non-CNS tumor cell lines over the mean activity of the CNS tumor subpanel (eight cell lines); assay type: functional
# Method in brief: (§4)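 Same PG dose-response panel. LC50 (μM) is averaged separately over the non-CNS lines (ca. 40-50 lines) and the CNS subpanel (eight lines). The ratio is the non-CNS mean divided by the CNS mean.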
# Tumor Cell line [17] = assay: TGI was given in vitro as 0% percent growth (PG), measured as concentration of compound required to inhibit disease oriented human tumor cell line panels; Value ranges from 2.75-41.69; assay type: functional; method in brief: as §2
# Tumor Cell line [18] = assay: GI50 was given in vitro as +50% percent growth (PG), measured as concentration of compound required to inhibit disease oriented human tumor cell line panels; Value ranges from 1.55-16.6; assay type: functional; method in brief: as §2
# Tumor Cell line [19] = assay: LC50 was measured In vitro as the ratio of the mean activity for all non-CNS tumor cell lines over the mean activity of the CNS tumor subpanel (eight cell lines); assay type: functional, Homo sapiens; method in brief: as §4
# Tumor Cell line [20] = assay: GI50 was given In vitro as +50% percent growth (PG), measured as concentration of compound required to inhibit disease oriented human tumor cell line panels; Value ranges from 0.62-2.95; assay type: functional; method in brief: as §2
# Tumor Cell line [21] = assay: LC50 was given In vitro as -50% percent growth (PG), measured as concentration of compound required to inhibit disease oriented human tumor cell line panels; Value ranges from 4.09->100; assay type: functional; details: read-out: LC50 (the source's name); method in brief: as §3
# Tumor Cell line [22] = assay: TGI was given In vitro as 0% percent growth (PG), measured as concentration of compound required to inhibit disease oriented human tumor cell line panels; Value ranges from 2-5.50; assay type: functional; method in brief: as §2
# Tumor Cell line [23] = assay: GI50 was given In vitro as +50% percent growth (PG), measured as concentration of compound required to inhibit disease oriented human tumor cell line panels; Value ranges from 0.32-2; assay type: functional; method in brief: as §2
# Tumor Cell line [24] = assay: GI50 was given In vitro as +50% percent growth (PG), measured as concentration of compound required to inhibit disease oriented human tumor cell line panels; Value ranges from 0.43->100; assay type: functional
# Tumor Cell line [25] = assay: TGI was given In vitro as 0% percent growth (PG), measured as concentration of compound required to inhibit disease oriented human tumor cell line panels; Value ranges from 3.47->100; assay type: functional
# Tumor Cell line [26] = assay: LC50 was given In vitro as -50% percent growth (PG), measured as concentration of compound required to inhibit disease oriented human tumor cell line panels; Value ranges from 7.94->100; assay type: functional; details: read-out: LC50 (the source's name)
structure (smiles),measurement,setting,value
CCOc1ccc2[nH]c3c(C)c4cc[n+](C)cc4c(C)c3c2c1.[I-],GI50 ratio,Tumor Cell line [1],7.9
same,TGI,Tumor Cell line [2],> 12 µM
same,CC50,Tumor Cell line [3],> 55 µM
same,GI50,Tumor Cell line [4],> 1.17 µM
same,TGI ratio,Tumor Cell line [5],9.54
Cc1c2cc[n+](C)cc2c(C)c2c1[nH]c1ccc(Oc3ccccc3)cc12.[I-],GI50 ratio,Tumor Cell line [1],3.05
same,CC50,Tumor Cell line [6],> 93.3 µM
same,TGI ratio,Tumor Cell line [5],2.06
Cc1c2cc[n+](C)cc2c(C)c2c1[nH]c1ccc(OC(C)C)cc12.[I-],GI50,Tumor Cell line [7],> 1.62 µM
same,GI50 ratio,Tumor Cell line [1],8.35
same,CC50,Tumor Cell line [8],> 58.9 µM
same,TGI,Tumor Cell line [9],> 13.2 µM
same,TGI ratio,Tumor Cell line [5],6.49
CC(=O)[O-].Cc1c2cc[n+](C)cc2c(C)c2c1[nH]c1ccc(OC(C)(C)C)cc12,GI50 ratio,Tumor Cell line [1],1
same,TGI,Tumor Cell line [10],> 100 µM
same,GI50,Tumor Cell line [11],> 100 µM
same,CC50,Tumor Cell line [12],> 100 µM
same,TGI ratio,Tumor Cell line [5],1
Cc1c2ccncc2c(C)c2c1[nH]c1ccc(Oc3ccccc3)cc12,TGI ratio,[13],0.81
same,CC50,Tumor Cell line [14],> 19.5 µM
same,GI50 ratio,[15],0.82
same,LC50 ratio,[16],0.88 µM
same,TGI,Tumor Cell line [17],6.03 µM
same,GI50,Tumor Cell line [18],2.63 µM
Cc1c2ccncc2c(C)c2c1[nH]c1ccc(OCC(F)(F)F)cc12,LC50 ratio,Tumor Cell line [19],0.74
same,GI50,Tumor Cell line [20],1.58 µM
same,GI50 ratio,Tumor Cell line [1],0.63
same,CC50,Tumor Cell line [21],> 8.13 µM
same,TGI,Tumor Cell line [22],3.24 µM
same,TGI ratio,Tumor Cell line [5],0.73
Cc1c2ccncc2c(C)c2c1[nH]c1ccc(OC(C)C)cc12,GI50,Tumor Cell line [23],1.32 µM
same,GI50 ratio,Tumor Cell line [1],0.78
same,CC50,Tumor Cell line [8],> 6.61 µM
same,TGI ratio,Tumor Cell line [5],0.9
CC(=O)[O-].Cc1c2cc[n+](C)cc2c(C)c2c1[nH]c1ccc(OC(C)C)cc12,GI50 ratio,Tumor Cell line [1],2.99
same,GI50,Tumor Cell line [24],> 3.8 µM
same,TGI,Tumor Cell line [25],> 23.4 µM
same,CC50,Tumor Cell line [26],> 66.1 µM
same,TGI ratio,Tumor Cell line [5],2.09
CC(=O)[O-].Cc1c2cc[n+](C)cc2c(C)c2c1[nH]c1ccc(O)cc12 [ELLIPTINIUM ACETATE],GI50 ratio,Tumor Cell line [1],6.28
same,CC50,Tumor Cell line [12],> 100 µM
same,TGI ratio,Tumor Cell line [5],9.34
